# NR3A LBD binder = modulates the human NR3A ligand-binding domain; NR3A LBD differential scanning fluorimetry, Tm shift; 0% = protein alone, 100% = glycine-bound protein; Tm shift relative to glycine control, % at 25 µM; 2.5% of 340,000 active; AID 1259313;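 active means melting temperature shift of at least 10% of the positive control shift, at one fixed dose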
# MPTP inh = inhibitors of mitochondrial permeability transition pore | isolated mouse mitochondria, Ca2+ swelling absorbance, 30 min | inhibition, % at 10 µM | 1.4% of 360,000 active | AID 602449;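 active means inhibition of 50% or more, scaled per plate between neutral and stimulator controls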
# TbMetRS inhib = blocks T. brucei methionyl-tRNA synthetase activity; purified T. brucei MetRS, ATP depletion, Kinase-Glo luminescence; inhibition, % at 11.9 µM; 0.4% of 360,000 active; AID 624268;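 active means inhibition above a per-plate cutoff of the control wells' mean inhibition plus 3 SD, cut at about 5.5% in these data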
#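 Dosing: 11.9 µM single point; system: parasite MetRS enzyme; technique: luminescence of leftover ATP; times: 15 min enzyme-compound preincubation, 2 h reaction, 10 min detection, 25 °C; replicates: each compound tested once; read-out basis: percent inhibition relative to median high and low control wells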
# EBV gp42 inh = inhibitors of Epstein-Barr virus glycoprotein 42 | inhibition, % (tested at 21.74 µM) | Fluorescence polarization binding assay, mP read-out | AID 1085 | 0.42% of 220,000 active; in the data active means inhibition above about 50%
# Target sequence (Q1HVG2 whole entry, looked up): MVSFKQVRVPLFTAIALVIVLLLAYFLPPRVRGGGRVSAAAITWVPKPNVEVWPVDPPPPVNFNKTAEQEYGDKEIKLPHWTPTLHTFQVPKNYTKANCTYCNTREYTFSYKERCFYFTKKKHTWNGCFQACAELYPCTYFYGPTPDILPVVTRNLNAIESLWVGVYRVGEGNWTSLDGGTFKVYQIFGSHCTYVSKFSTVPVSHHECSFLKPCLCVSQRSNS
# WT yeast gro inh = growth inhibition of WT yeast, mitochondrial fusion screen; inhibition, % at 10 µM; 2.1% of 190,000 active; mitochondrial fusion phenotypic screen, WT strain; in the data active means inhibition above about 58%; tested in S. cerevisiae
# CHOP inhibitor = blocks CHOP induction under ER stress; inhibition, % at 10 µM; 3.8% of 220,000 active; CHO-K1 CHOP-promoter luciferase, tunicamycin-induced, 15-18 h;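 active means compounds that reduced the stress-induced luciferase reporter signal by more than about 70% of percent inhibition, limit read from the data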
# Hits are given with their value; i = inactive; nt = no result given; ! = not confirmed by another sample. Shown are actives, neighbours in structure and some others; about 6.4% of the full set was active somewhere.
SMILES,NR3A LBD binder,MPTP inh,TbMetRS inhib,EBV gp42 inh,WT yeast gro inh,CHOP inhibitor
O=C(CN1CCN(c2ccccc2O)CC1)Nc1ccc([N+](=O)[O-])cc1Br,i,i,i,i,i,i
O=C1N/C(=N/S(=O)(=O)Cc2ccccc2)S/C1=C/c1ccc2c(c1)OCO2,i,i,i,i,nt,i
COc1ccc(NC(=O)CN2C(=O)C(C)SC(C)C2=O)cc1 (stereo not given),i,i,i,i,i,i
COC(=O)c1ccc(NC(=O)c2cccc(NC(=O)c3ccco3)c2)cc1,i,i,i,nt,nt,nt
Cc1ccc2cc(/C=C(\C#N)C(N)=O)c(N3CCCCC3)nc2c1,i,i,i,i,i,i
O=C1C(NS(=O)(=O)c2cccs2)=C(N2CCN(c3cccc(Cl)c3)CC2)C(=O)c2ccccc21,i,i,i,i,nt,72.7
CC(=O)N1N=C(c2ccc3ccccc3c2)OC1(C)C,i,i,i,i,i,i
Cc1cc(C)nc(SCC(=O)N/N=C/c2cc(C)n(-c3ccccc3C)c2C)n1,11,i,i,i,i,i
COCCCNC(=O)CS(=O)(=O)Cc1nc(-c2cccc(OC)c2)oc1C,i,i,i,i,74.8,i
C/C(=N\NC(=O)c1c(Cl)cnn1C)c1ccc(NC(=O)c2ccc(Br)o2)cc1,14,i,i,nt,nt,nt
Fc1cccc(Nc2nc3ccccc3n3nnnc23)c1,i,i,i,i,i,87
Cc1cc(C)c(C)c(C(=O)CSc2nnc(-c3ccc4[nH]c(C)c(C)c4c3)o2)c1C,i,i,i,i,i,71
COc1ccc2[nH]c(=O)c(CN(C(=O)c3ccccn3)c3ccccc3)cc2c1,i,i,i,i,i,i
O=C(N/N=C/c1ccc(O)c(O)c1)c1cc(-c2ccccc2)nc2ccccc12,i,i,i,nt,nt,nt
CCOc1ccc(NC(=O)Nc2cc(C(=O)O)ccc2N2CC3CC(C2)c2cccc(=O)n2C3)cc1 (stereo not given),11,i,i,nt,nt,nt
O=S(=O)(NCCSCc1c(Cl)cccc1Cl)c1ccc2c(c1)OCCO2,i,i,i,i,i,i
O=c1[nH]c2ccccc2c(=O)n1Cc1ccco1,i,i,i,i,i,i
C/C(=N/O)c1cc(C(C)(C)C)c(O)c(C(C)(C)C)c1,i,i,i,i,i,86
Cc1ccc(S(=O)(=O)N2CCn3cccc3C2C)cc1 (stereo not given),i,i,i,nt,nt,nt
CCOc1ccc(NC(=O)C(CC)NC(=O)c2ccccc2CO)cc1 (stereo not given),i,i,i,i,i,76
O=C(CSc1nnc(-c2n[nH]c3ccccc23)n1-c1ccccc1)Nc1cccc(Cl)c1,22,i,i,i,i,i
O=c1c2cn[nH]c2nc(SCc2c(F)cccc2F)n1-c1ccc(Cl)cc1,i,i,i,i,73,i
O=C(Nn1cc(C(=O)Nc2ccc(F)cc2F)c2ccccc2c1=O)c1cnccn1,i,i,i,i,i,i
COCC(=O)N1CCCC(N(C)CCc2ccc(OC)c(OC)c2)C1 (stereo not given),i,i,i,nt,nt,nt
CCC(C)C(NC=C1C(=O)OC(C)(C)OC1=O)C(=O)O (stereo not given),i,i,i,i,i,i
SMILES,NR3A LBD binder,MPTP inh,TbMetRS inhib,EBV gp42 inh,WT yeast gro inh,CHOP inhibitor
COCCn1c(SCc2nnc(-c3ccccc3)o2)nc2sc3c(c2c1=O)CCC3,i,i,i,i,97,i
COc1cc(OC)c(-c2nc3ccccc3s2)cc1OC,i,i,i,i,i,72
Cc1ccc(C)c(NS(=O)(=O)c2ccc3oc(=O)ccc3c2)c1,i,i,i,nt,nt,nt
CCCCOc1cc(C)nc(NCc2ccccc2)n1,i,i,i,i,i,i
Cc1ccc(CC(=O)Nc2cccc(S(=O)(=O)N3CCOCC3)c2)cc1,i,i,i,nt,nt,nt
CCOc1cc(-c2nc(C)c(C(C)=O)n2O)ccc1OCC(=O)Nc1cccc(C)c1,i,i,i,i,62.1,i
Cc1occc1-c1nnc(SCC(=O)Nc2nc(-c3ccccc3)cs2)o1,i,i,i,i,i,72
Cc1ccc(NC(=S)NCCc2ccc(S(N)(=O)=O)cc2)cc1C,i,i,i,i,i,i
O=C(Nc1nc2c(s1)CCCC2)c1cccc(S(=O)(=O)N2CCCc3ccccc32)c1,i,i,i,i,i,i
O=c1oc2ccc(Cl)cc2cc1-c1ccccc1,14,i,i,i,i,i
COc1ccccc1-c1csc(NC(=O)c2ccc(N3C(=O)CCC3=O)cc2)n1,34.0,i,i,i,i,i
FC(F)(F)c1ccc(-c2nc3ccccc3s2)cc1,nt,i,i,nt,nt,nt

# Bioassay records deposited in PubChem by several laboratories.
